According to ChEMBL document CHEMBL4673249, “Anticancer Effects of Honokiol via Mitochondrial Dysfunction Are Strongly Enhanced by the Mitochondria-Targeting Carrier Berberine” (J Med Chem, 2020):
Calls of active or inactive are those of the source. No cut-off for these calls is given here.

What was measured:
[1] = Ratio of HN drug uptake to test compound drug uptake in human HepG2 cells mitochondria at 5 uM after 12 hrs by HPLC analysis; type: ADME; settings: hepg2, 12 h
How it was run: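 HepG2 cells treated with 5 μM compound or honokiol for 12 h. Mitochondria isolated with a kit by centrifugation at 600g then 11000g, 4 °C, 10 min each. Whole-cell and mitochondrial drug measured by HPLC on a C18 column, methanol-0.1% acetic acid (80:20), at 265 nm (derivative) and 210 nm (honokiol). Run thrice.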

HepG2 [2] = test: Antiproliferative activity against human HepG2 cells assessed as reduction in cell viability after 48 hrs by MTT assay; type: functional, cell-based; settings: HepG2, 48 h
How it was run: (§1)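 Cell lines grown at 37 °C in 5% CO2: A2780, A549, HL7702 and PC3 in RPMI 1640; HT29 in McCoy's 5A; HepG2 and PANC-1 in DMEM; all media with 10% FBS and penicillin/streptomycin. Cells seeded and left overnight, then exposed to compound for 48 h. MTT (5 mg/mL solution) added for 4 h at 37 °C, formazan dissolved in DMSO, absorbance read at 570 nm. IC50 taken from viability; run in triplicate.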

PANC-1 = test: Induction of morphological changes in human PANC-1 cells assessed as accumulation of cytoplasmic vacuoles at 4 uM after 24 hrs by optical microscopic method; type: functional, cell-based
How it was run: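 Cells grown at 37 °C, 5% CO2 in media with 10% FBS and penicillin/streptomycin, then treated with compound. Cytoplasmic vacuoles judged by optical microscopy. Time course at 4 μM, or 10 h exposure across increasing concentrations.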

L02 = test: Antiproliferative activity against human L02 cells assessed as reduction in cell viability after 48 hrs by MTT assay; type: cell-based; settings: L02, 48 h; how it was run: as §1
HepG2 [3] = test: Induction of apoptosis in human HepG2 cells assessed as increase in cleaved-caspase 8 protein expression at 1 to 4 uM after 24 hrs by Western blot analysis; type: functional, cell-based; settings: dose 1-4 µM
How it was run: (§2)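 HepG2 cells lysed in RIPA on ice for 20 min; protein measured by BCA. Lysates run on 10% SDS-PAGE and transferred to PVDF. Membranes blocked in 5% nonfat milk/TBST for 2 h, incubated with primary antibodies overnight at 4 °C, then HRP secondary antibody; bands detected by ECL.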

HepG2 [4] = test: Antitumour activity against human HepG2 cells xenografted in AB zebrafish assessed as inhibition of cell growth at 0.8 to 2.4 uM after 48 hrs by cell tracker CM-Dil based laser confocal microscopic method; type: functional; settings: dose 0.8-2.4 µM
How it was run: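 Wild-type AB zebrafish embryos raised at 28 °C in embryo medium (5.0 mM NaCl, 0.17 mM KCl, 0.4 mM CaCl2, 0.16 mM MgSO4). HepG2 cells labelled with CM-DiI, microinjected into 2-day-old larvae. At 4 h post-injection, larvae with the same injection spot were grouped (about 15–20 per group, three wells each). Exposed to 0.8, 1.6 or 2.4 μM in the water for 48 h; doxorubicin 1.0 μM as reference. Tumour fluorescence intensity measured by confocal microscopy.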

HepG2 [5] = test: Induction of mitochondrial dysfunction in human HepG2 cells assessed as decrease in mitochondrial membrane […] at 1 to 4 uM after 24 hrs by JC-1 staining based flow cytometric analysis; type: functional, cell-based; settings: dose 1-4 µM
How it was run: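 HepG2 cells in 6-well plates treated for 24 h at 37 °C, then trypsinized. Stained with JC-1 at a final 2.5 μg/mL for 30 min, washed three times, resuspended in PBS and read by flow cytometry.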

HepG2 [6] = test: Induction of apoptosis in human HepG2 cells assessed as viable cells at 2 uM after 24 hrs by annexin V/propidium iodide staining based flow cytometric analysis (reference value: 95.3%); type: functional; settings: read-out: Activity
HepG2 (Homo sapiens) = test: Induction of morphological changes in human HepG2 cells assessed as accumulation of cytoplasmic vacuoles at 4 uM after 24 hrs by optical microscopic method
HepG2 [7] = test: Induction of apoptosis in human HepG2 cells assessed as increase in cleaved-PARP protein expression at 1 to 4 uM after 24 hrs by Western blot analysis; type: functional, cell-based; settings: dose 1-4 µM; how it was run: as §2
HepG2 [8] = test: Induction of morphological changes in human HepG2 cells assessed as accumulation of vacuoles at 3 uM after 24 hrs in presence of 3-MA by microscopic method; type: functional, cell-based
How it was run: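 HepG2 cells given 3 μM compound for 24 h with chloroquine (10 μM) or 3-methyladenine (1 mM). Vacuolization and viability examined, viability by MTT.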

HepG2 [9] = test: Induction of apoptosis in human HepG2 cells assessed as early apoptotic cells at 2 uM after 24 hrs by annexin V/propidium iodide staining based flow cytometric analysis (reference value: 1.29%); type: functional
HepG2 [10] = test: Induction of apoptosis in human HepG2 cells assessed as necrotic cells at 1 uM after 24 hrs by annexin V/propidium iodide staining based flow cytometric analysis (reference value: 0.11%); type: functional
HepG2 [11] = test: Induction of mitochondrial dysfunction in human HepG2 cells assessed as increase in MPTP opening at 1 to 4 uM after 24 hrs by JC-1 staining based flow cytometric analysis; type: functional, cell-based; settings: dose 1-4 µM
A549 [12] = test: Antiproliferative activity against human A549 cells assessed as reduction in cell viability after 48 hrs by MTT assay; type: functional, cell-based; settings: A549, 48 h; how it was run: as §1
HepG2 [13] = test: Induction of apoptosis in human HepG2 cells assessed as late apoptotic cells at 1 uM after 24 hrs by annexin V/propidium iodide staining based flow cytometric analysis (reference value: 3.22%); type: functional
A549 [14] = test: Induction of morphological changes in human A549 cells assessed as accumulation of cytoplasmic vacuoles at 4 uM after 24 hrs by optical microscopic method; type: functional, cell-based

C=CCc1ccc(O)c(-c2ccc(OCCCCCc3c4[n+](cc5c(OC)c(OC)ccc35)CCc3cc5c(cc3-4)OCO5)c(CC=C)c2)c1.[I-]
Ratio [1]: 3.7 | IC50 (HepG2 [2]): 1.63 µM | Activity (PANC-1): Active | IC50 (L02): 4.61 µM | Activity (HepG2 [3]): Active | growth inhibition (GI) (HepG2 [4]): Active | Activity (HepG2 [5]): Active | viability at 2 µM (HepG2 [6]): 93.3% | Activity (HepG2 (Homo sapiens)): Active | Activity (HepG2 [7]): Active | Activity (HepG2 [8]): Active | Activity (HepG2 [9]): 3.03% | Activity (HepG2 [10]): 0.2% | Activity (HepG2 [11]): Active | IC50 (A549 [12]): 3 µM | Activity (HepG2 [13]): 3.21% | Activity (A549 [14]): Active
